Data published in ChEMBL document CHEMBL1151962, “Identification of N,1,4,4-tetramethyl-8-{[4-(4-methylpiperazin-1-yl)phenyl]amino}-4,5-dihydro-1H-pyrazolo[4,3-h]quinazoline-3-carboxamide (PHA-848125), a potent, orally available cyclin dependent kinase inhibitor” (J Med Chem, 2009).
In brackets after ≈: the same amount, converted by molar mass.

Experiments:
[1] = Solubility at pH 7; type: physicochemical; details: buffer
[2] = target: Cyclin-dependent kinase 1/cyclin B1 (Homo sapiens, UniProt P06493); assay: Inhibition of CDK1/Cyclin B
Outline: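 Biochemical kinase-panel assay against the CDK1/cyclin B complex; IC50 in μM, reported as the mean of two or more experiments.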

[3] = system: A2780; assay: Effect on cell cycle progression in human A2780 cells assessed as increase in accumulation at […] phase at 1 uM after 24 hrs by flow cytometry; type: functional
Outline: (§1)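 A2780 cells (ECACC) were seeded at 25 000 cells/cm² in RPMI 1640 pH 7.4 with 10% FBS, 2 mM L-glutamine and penicillin-streptomycin, at 37 °C and 5% CO2. After 24 h, cells were exposed to 1 μM compound for 24 h. Floating and trypsin/EDTA-detached cells were pooled and PBS-washed. Samples were split for flow cytometry and BrdU incorporation. Results are expressed versus untreated control cells.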

[4] = system: A2780; assay: Effect on cell cycle progression in human A2780 cells assessed as decrease in accumulation at S phase at 1 uM after 24 hrs by flow cytometry; type: functional; design: scale not given: the % may be the effect or the level left; outline: as §1
[5] = system: A2780; assay: Effect on cell cycle progression in human A2780 cells assessed as decrease in accumulation at G2/M phase at 1 uM after 24 hrs by flow cytometry; type: functional; design: scale not given: the % may be the effect or the level left; outline: as §1
[6] = system: A2780; assay: Inhibition of DNA synthesis in human A2780 cells assessed as decrease in […] incorporation at 1 uM after 24 hrs by flow cytometry; type: functional; design: scale not given: the % may be the effect or the level left; outline: as §1
[7] = system: A2780; assay: Antitumor activity against human A2780 cells xenografted in nude mouse assessed as tumor growth inhibition at 20 mg/kg, po BID for 10 consecutive days; type: functional; design: scale not given: the % may be the effect or the level left
Outline: (§2)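 A2780 human ovarian xenografts were grown in nude mice. Compound was given orally at 20, 30 or 40 mg/kg twice daily for 10 consecutive days. The read-out was tumor growth inhibition.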

[8] = system: A2780; assay: Antitumor activity against human A2780 cells xenografted in nude mouse assessed as tumor growth inhibition at 30 mg/kg, po BID for 10 consecutive days; type: functional; design: scale not given: the % may be the effect or the level left; outline: as §2
[9] = system: A2780; assay: Antitumor activity against human A2780 cells xenografted in nude mouse assessed as tumor growth inhibition at 40 mg/kg, po BID for 10 consecutive days; type: functional; design: scale not given: the % may be the effect or the level left; outline: as §2
[10] = Inhibition of PDGFR
[11] = target: Mast/stem cell growth factor receptor Kit (Homo sapiens, UniProt P10721); assay: Inhibition of C-KIT
[12] = target: Vascular endothelial growth factor receptor 3 (Homo sapiens, UniProt P35916); assay: Inhibition of VEGFR3
[13] = target: Serine/threonine-protein kinase Nek6 (Homo sapiens, UniProt Q9HC98); assay: Inhibition of NEK6
Chain of Serine/threonine-protein kinase Nek6 (Q9HC98 whole entry): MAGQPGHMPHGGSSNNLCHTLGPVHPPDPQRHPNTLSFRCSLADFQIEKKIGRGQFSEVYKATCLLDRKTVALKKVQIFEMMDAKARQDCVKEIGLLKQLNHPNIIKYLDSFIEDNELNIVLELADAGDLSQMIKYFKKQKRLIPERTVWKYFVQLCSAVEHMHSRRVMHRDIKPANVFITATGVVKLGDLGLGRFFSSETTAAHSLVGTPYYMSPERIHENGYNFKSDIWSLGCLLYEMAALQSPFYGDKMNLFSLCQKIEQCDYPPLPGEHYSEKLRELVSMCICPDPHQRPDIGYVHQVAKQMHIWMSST

[14] = Inhibition of NIM
[15] = target: Fibroblast growth factor receptor 1 (Homo sapiens, UniProt P11362); assay: Inhibition of FGFR1
[16] = target: Proto-oncogene tyrosine-protein kinase receptor Ret (Homo sapiens, UniProt P07949); assay: Inhibition of RET
[17] = Inhibition of SULU1
[18] = target: Aurora kinase B (Homo sapiens, UniProt Q96GD4); assay: Inhibition of Aurora B
Chain of Aurora kinase B (Q96GD4 whole entry): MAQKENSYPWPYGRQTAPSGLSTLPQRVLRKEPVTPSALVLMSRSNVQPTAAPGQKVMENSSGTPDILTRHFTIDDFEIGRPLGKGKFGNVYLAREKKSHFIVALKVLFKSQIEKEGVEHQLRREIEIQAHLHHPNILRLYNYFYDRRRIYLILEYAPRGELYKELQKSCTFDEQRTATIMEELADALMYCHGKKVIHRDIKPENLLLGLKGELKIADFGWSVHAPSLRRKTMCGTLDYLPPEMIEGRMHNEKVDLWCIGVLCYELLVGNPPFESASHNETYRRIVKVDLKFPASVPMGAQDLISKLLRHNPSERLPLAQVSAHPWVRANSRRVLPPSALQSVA

[19] = target: RAC-alpha serine/threonine-protein kinase (Homo sapiens, UniProt P31749); assay: Inhibition of AKT1
[20] = target: Cell division cycle 7-related protein kinase (Homo sapiens, UniProt O00311); assay: Inhibition of CDC7
[21] = target: Serine/threonine-protein kinase Chk1 (Homo sapiens, UniProt O14757); assay: Inhibition of CHK1
Chain of Serine/threonine-protein kinase Chk1 (O14757 whole entry): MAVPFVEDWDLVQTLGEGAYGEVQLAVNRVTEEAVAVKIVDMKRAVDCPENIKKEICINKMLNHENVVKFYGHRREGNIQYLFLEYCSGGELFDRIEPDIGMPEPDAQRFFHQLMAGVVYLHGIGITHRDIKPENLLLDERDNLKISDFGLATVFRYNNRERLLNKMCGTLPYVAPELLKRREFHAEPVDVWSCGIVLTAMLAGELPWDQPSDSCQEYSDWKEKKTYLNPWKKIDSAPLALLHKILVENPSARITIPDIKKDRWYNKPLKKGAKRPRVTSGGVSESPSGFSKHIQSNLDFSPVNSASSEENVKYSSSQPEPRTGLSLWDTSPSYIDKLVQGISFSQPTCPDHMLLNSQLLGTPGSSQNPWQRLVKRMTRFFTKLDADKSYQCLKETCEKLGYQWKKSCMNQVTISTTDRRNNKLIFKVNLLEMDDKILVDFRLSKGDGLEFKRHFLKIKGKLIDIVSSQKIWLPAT

[22] = Inhibition of CK2
[23] = target: Mitogen-activated protein kinase 1 (Homo sapiens, UniProt P28482); assay: Inhibition of ERK2
[24] = target: Glycogen synthase kinase-3 beta (Homo sapiens, UniProt P49841); assay: Inhibition of GSK3-beta
[25] = target: Insulin-like growth factor 1 receptor (Homo sapiens, UniProt P08069); assay: Inhibition of IGF1R
Chain of Insulin-like growth factor 1 receptor (P08069 31-736 limits assumed): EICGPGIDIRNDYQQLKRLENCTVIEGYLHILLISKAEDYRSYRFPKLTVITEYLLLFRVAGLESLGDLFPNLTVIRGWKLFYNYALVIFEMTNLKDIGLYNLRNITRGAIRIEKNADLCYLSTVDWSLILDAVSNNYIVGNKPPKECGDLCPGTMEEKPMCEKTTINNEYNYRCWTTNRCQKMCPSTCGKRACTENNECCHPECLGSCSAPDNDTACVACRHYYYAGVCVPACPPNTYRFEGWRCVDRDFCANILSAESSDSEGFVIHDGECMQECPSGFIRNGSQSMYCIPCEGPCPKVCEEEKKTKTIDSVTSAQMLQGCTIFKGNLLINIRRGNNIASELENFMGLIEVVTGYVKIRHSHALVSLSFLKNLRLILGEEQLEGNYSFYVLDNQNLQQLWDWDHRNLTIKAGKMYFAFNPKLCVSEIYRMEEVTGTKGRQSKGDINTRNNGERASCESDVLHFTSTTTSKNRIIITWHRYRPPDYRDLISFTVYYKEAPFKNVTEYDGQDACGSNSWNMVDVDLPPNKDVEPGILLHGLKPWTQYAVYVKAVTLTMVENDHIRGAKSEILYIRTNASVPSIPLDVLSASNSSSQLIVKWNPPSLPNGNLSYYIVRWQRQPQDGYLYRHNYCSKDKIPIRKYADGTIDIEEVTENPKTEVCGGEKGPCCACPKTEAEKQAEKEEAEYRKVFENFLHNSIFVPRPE
Chain of Insulin-like growth factor 1 receptor (P08069 741-1367 limits assumed): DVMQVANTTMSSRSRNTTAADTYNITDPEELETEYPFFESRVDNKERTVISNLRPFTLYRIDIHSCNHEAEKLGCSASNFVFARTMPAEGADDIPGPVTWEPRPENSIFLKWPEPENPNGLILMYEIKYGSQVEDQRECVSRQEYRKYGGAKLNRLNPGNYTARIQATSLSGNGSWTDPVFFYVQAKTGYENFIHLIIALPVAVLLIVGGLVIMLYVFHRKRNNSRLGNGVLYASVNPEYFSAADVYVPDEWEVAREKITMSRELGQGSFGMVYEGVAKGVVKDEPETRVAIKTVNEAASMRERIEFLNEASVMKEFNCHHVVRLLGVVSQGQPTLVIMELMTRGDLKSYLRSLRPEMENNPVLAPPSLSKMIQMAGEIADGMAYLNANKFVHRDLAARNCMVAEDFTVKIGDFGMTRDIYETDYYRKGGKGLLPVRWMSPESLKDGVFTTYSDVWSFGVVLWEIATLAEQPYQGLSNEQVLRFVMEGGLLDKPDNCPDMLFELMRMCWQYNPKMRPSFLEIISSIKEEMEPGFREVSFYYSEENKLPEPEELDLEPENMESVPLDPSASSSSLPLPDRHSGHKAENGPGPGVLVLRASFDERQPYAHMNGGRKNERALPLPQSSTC

[26] = target: Inhibitor of nuclear factor kappa-B kinase subunit epsilon (Homo sapiens, UniProt Q14164); assay: Inhibition of IKKi
[27] = target: Inhibitor of nuclear factor kappa-B kinase subunit beta (Homo sapiens, UniProt O14920); assay: Inhibition of IKK2
[28] = target: Insulin receptor (Homo sapiens, UniProt P06213); assay: Inhibition of IR
[29] = target: Tyrosine-protein kinase Lyn (Homo sapiens, UniProt P07948); assay: Inhibition of LYN
Chain of Tyrosine-protein kinase Lyn (P07948 whole entry): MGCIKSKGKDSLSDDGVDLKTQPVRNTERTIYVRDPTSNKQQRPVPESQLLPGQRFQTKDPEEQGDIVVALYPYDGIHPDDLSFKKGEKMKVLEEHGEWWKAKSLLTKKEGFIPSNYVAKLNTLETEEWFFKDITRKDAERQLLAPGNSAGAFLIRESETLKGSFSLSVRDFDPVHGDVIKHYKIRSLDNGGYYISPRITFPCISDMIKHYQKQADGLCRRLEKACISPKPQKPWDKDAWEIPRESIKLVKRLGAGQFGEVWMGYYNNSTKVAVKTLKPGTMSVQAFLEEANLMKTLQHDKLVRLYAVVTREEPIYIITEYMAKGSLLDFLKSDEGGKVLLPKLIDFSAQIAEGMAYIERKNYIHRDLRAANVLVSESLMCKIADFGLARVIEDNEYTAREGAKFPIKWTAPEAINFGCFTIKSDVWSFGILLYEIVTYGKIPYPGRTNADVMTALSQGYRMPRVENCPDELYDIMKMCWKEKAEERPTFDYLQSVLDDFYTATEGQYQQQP

[30] = target: MAP kinase-activated protein kinase 2 (Homo sapiens, UniProt P49137); assay: Inhibition of MAPKAPK2
Chain of MAP kinase-activated protein kinase 2 (P49137 whole entry): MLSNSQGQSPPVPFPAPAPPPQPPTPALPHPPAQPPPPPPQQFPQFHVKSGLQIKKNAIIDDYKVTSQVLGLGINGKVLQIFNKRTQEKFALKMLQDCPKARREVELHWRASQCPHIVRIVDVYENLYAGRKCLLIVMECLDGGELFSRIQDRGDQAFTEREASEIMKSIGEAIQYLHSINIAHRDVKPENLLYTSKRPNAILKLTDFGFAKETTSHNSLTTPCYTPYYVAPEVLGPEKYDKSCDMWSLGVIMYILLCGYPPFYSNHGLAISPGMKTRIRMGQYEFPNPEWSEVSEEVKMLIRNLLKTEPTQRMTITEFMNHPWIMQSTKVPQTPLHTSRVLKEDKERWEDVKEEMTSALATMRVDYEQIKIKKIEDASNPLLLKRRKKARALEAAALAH

[31] = target: Serine/threonine-protein kinase PAK 4 (Homo sapiens, UniProt O96013); assay: Inhibition of PAK4
Chain of Serine/threonine-protein kinase PAK 4 (O96013 whole entry): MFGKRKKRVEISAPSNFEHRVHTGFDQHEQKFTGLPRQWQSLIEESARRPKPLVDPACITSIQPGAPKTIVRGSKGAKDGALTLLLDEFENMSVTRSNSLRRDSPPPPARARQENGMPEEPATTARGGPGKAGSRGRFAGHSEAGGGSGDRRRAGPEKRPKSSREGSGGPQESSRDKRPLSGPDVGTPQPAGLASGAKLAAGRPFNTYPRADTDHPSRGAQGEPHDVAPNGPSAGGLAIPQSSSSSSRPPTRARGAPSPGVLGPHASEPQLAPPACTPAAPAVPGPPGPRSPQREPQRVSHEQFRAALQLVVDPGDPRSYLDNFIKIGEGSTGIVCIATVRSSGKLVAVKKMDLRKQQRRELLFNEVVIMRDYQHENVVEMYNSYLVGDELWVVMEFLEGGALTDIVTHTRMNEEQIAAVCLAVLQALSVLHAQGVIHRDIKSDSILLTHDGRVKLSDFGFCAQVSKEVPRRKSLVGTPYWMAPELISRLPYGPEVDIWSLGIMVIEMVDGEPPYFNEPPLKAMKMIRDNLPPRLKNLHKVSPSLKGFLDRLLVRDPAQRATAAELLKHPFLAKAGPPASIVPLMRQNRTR

[32] = target: 3-phosphoinositide-dependent protein kinase 1 (Homo sapiens, UniProt O15530); assay: Inhibition of PDK1
[33] = target: cAMP-dependent protein kinase catalytic subunit alpha (Homo sapiens, UniProt P17612); assay: Inhibition of PKAalpha
[34] = target: Protein kinase C beta type (Homo sapiens, UniProt P05771); assay: Inhibition of PKCbeta
Chain of Protein kinase C beta type (P05771 whole entry): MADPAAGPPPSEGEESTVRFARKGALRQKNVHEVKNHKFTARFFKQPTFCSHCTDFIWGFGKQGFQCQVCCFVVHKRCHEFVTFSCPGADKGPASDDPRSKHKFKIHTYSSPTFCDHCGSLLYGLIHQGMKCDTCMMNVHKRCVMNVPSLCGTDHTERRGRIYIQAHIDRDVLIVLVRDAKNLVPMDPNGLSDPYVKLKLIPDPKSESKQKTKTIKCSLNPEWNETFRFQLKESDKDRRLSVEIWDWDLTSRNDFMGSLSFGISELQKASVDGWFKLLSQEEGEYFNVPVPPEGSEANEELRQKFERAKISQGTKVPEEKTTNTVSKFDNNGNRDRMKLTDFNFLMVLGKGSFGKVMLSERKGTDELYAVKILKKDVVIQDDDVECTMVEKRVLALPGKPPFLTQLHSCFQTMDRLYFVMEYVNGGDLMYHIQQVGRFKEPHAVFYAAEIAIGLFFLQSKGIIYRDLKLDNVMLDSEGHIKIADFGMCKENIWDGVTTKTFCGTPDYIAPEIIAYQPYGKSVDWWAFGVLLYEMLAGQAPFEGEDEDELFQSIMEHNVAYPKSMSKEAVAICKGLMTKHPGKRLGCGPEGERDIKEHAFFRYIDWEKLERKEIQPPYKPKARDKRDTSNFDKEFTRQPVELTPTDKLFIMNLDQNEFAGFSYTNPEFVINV

[35] = target: Serine/threonine-protein kinase PLK1 (Homo sapiens, UniProt P53350); assay: Inhibition of PLK1
[36] = target: Mitogen-activated protein kinase 14 (Homo sapiens, UniProt Q16539); assay: Inhibition of P38alpha
Chain of Mitogen-activated protein kinase 14 (Q16539 whole entry): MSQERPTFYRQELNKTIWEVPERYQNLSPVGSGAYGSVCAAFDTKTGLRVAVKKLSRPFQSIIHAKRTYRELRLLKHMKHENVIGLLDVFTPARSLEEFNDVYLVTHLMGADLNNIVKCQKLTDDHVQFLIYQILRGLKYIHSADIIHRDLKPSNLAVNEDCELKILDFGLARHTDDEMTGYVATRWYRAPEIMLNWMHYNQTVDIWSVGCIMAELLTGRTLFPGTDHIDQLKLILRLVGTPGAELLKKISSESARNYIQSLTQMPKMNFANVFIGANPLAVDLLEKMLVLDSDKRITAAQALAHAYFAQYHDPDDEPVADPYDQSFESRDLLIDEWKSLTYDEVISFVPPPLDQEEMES

[37] = target: Mitogen-activated protein kinase 11 (Homo sapiens, UniProt Q15759); assay: Inhibition of P38beta
[38] = target: STE20-like serine/threonine-protein kinase (Homo sapiens, UniProt Q9H2G2); assay: Inhibition of STLK2
[39] = target: Vascular endothelial growth factor receptor 2 (Homo sapiens, UniProt P35968); assay: Inhibition of VEGFR2
[40] = target: Tyrosine-protein kinase ZAP-70 (Homo sapiens, UniProt P43403); assay: Inhibition of ZAP-70
[41] = target: T1, Aurora kinase A (Homo sapiens, UniProt O14965); assay: Inhibition of Aurora A
T1 sequence (O14965 whole entry): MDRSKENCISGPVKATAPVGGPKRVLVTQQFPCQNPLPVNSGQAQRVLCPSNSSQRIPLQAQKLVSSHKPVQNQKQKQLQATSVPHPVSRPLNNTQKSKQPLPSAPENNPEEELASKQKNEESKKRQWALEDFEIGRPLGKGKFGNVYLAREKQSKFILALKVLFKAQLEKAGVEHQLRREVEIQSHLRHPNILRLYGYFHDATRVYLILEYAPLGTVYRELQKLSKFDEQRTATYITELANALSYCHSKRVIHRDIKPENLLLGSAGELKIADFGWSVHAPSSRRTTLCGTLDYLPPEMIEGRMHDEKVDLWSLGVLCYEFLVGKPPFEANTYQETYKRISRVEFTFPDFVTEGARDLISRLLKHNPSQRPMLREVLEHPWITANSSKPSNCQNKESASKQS

[42] = system: A2780; assay: Antiproliferative activity against human A2780 cells after 72 hrs by cell Titer_Glo assay; type: functional, cell-based; details: A2780, 72 h
Outline: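 A2780 cells were seeded at 10000–30000 cells/cm² in medium with 10% FCS. After 24 h they were treated with serial dilutions of compound, in two replicates. Cell amount was read by Cell Titer Glo 72 h after treatment. IC50 came from sigmoidal fitting.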

**Q.** Which solubility [1] does the source give for `CNC(=O)c1nn(C)c2c1C(C)(C)Cc1cnc(Nc3ccc(N4CCN(C)CC4)cc3)nc1-2` [MILCICLIB] here?
**A.** 191 µM (≈ 88 µg/mL)

**Q.** And the IC50 [2]?
**A.** 0.398 µM

**Q.** And the Activity [3]?
**A.** 49%

**Q.** What about the Activity [4] of the same compound?
**A.** 68%

**Q.** What about the Activity [5] of the same compound?
**A.** 40%

**Q.** What about the Activity [6] of the same compound?
**A.** 75%

**Q.** What about the Activity [7] of the same compound?
**A.** 53%

**Q.** What about the Activity [8] of the same compound?
**A.** 76%

**Q.** And the Activity [9]?
**A.** 91%

**Q.** What about the IC50 [10] of the same compound?
**A.** 0.579 µM

**Q.** And the IC50 [11]?
**A.** 0.668 µM

**Q.** And the IC50 [12]?
**A.** 0.92 µM

**Q.** And the IC50 [13]?
**A.** 1.06 µM

**Q.** And the IC50 [14]?
**A.** 1.17 µM

**Q.** And the IC50 [15]?
**A.** 1.21 µM

**Q.** And the IC50 [16]?
**A.** 1.93 µM

**Q.** What about the IC50 [17] of the same compound?
**A.** 2.87 µM

**Q.** And the IC50 [18]?
**A.** 4.17 µM

**Q.** What about the IC50 [19] of the same compound?
**A.** > 10 µM

**Q.** What about the IC50 [20] of the same compound?
**A.** > 10 µM

**Q.** And the IC50 [21]?
**A.** > 10 µM

**Q.** What about the IC50 [22] of the same compound?
**A.** > 10 µM

**Q.** What about the IC50 [23] of the same compound?
**A.** > 10 µM

**Q.** What about the IC50 [24] of the same compound?
**A.** > 10 µM

**Q.** What about the IC50 [25] of the same compound?
**A.** > 10 µM

**Q.** What about the IC50 [26] of the same compound?
**A.** > 10 µM

**Q.** What about the IC50 [27] of the same compound?
**A.** > 10 µM

**Q.** And the IC50 [28]?
**A.** > 10 µM

**Q.** And the IC50 [29]?
**A.** > 10 µM

**Q.** And the IC50 [30]?
**A.** > 10 µM

**Q.** What about the IC50 [31] of the same compound?
**A.** > 10 µM

**Q.** And the IC50 [32]?
**A.** > 10 µM

**Q.** What about the IC50 [33] of the same compound?
**A.** > 10 µM

**Q.** What about the IC50 [34] of the same compound?
**A.** > 10 µM

**Q.** What about the IC50 [35] of the same compound?
**A.** > 10 µM

**Q.** And the IC50 [36]?
**A.** > 10 µM

**Q.** And the IC50 [37]?
**A.** > 10 µM

**Q.** And the IC50 [38]?
**A.** > 10 µM

**Q.** What about the IC50 [39] of the same compound?
**A.** > 10 µM

**Q.** What about the IC50 [40] of the same compound?
**A.** > 10 µM

**Q.** And the IC50 [41]?
**A.** 1.05 µM

**Q.** What about the IC50 [42] of the same compound?
**A.** 0.2 µM
